Laboratory results published in ChEMBL document CHEMBL1137278, “Aza-stilbenes as potent and selective c-RAF inhibitors” (Bioorg Med Chem Lett, 2006).
Calls of active or inactive are those of the source. No cut-off for these calls is given here.

How the values were obtained:
[1] = Inhibition of c-RAF1/MEK1/ERK2 signalling pathway by SPA
Outline: (§1)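 Incubated 120 min at room temperature, stopped with EDTA/streptavidin SPA beads, counted by scintillation. 11-point 3-fold dilutions (0.0001–10 µM), normalized to DMSO and EDTA controls; IC50 fitted.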

[2] = target: MAP kinase p38 (Homo sapiens) (UniProt O15264+Q15759+Q16539+P53778); assay: Inhibition of p38; format: protein assay
[3] = target: Proto-oncogene tyrosine-protein kinase LCK (Mus musculus) (UniProt P06240); assay: Inhibition of mouse LCK at 10 uM
Chain of Proto-oncogene tyrosine-protein kinase LCK (Mus musculus) (P06240 2-509 limits assumed): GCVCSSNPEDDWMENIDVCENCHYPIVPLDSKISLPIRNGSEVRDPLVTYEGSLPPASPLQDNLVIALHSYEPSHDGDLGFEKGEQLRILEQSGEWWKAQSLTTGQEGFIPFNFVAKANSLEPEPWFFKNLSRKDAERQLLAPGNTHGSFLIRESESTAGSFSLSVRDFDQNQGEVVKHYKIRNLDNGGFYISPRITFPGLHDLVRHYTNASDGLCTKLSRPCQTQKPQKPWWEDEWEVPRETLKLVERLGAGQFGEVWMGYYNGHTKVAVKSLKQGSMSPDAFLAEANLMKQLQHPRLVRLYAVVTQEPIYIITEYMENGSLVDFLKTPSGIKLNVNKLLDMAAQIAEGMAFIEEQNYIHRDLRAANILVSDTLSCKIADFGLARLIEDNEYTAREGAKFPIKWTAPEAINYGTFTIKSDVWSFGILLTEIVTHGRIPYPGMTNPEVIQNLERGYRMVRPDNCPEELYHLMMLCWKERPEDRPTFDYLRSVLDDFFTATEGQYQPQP

[4] = target: Tyrosine-protein kinase Fyn (Mus musculus) (UniProt P39688); assay: Inhibition of mouse FYN at 10 uM
Chain of Tyrosine-protein kinase Fyn (Mus musculus) (P39688 whole entry): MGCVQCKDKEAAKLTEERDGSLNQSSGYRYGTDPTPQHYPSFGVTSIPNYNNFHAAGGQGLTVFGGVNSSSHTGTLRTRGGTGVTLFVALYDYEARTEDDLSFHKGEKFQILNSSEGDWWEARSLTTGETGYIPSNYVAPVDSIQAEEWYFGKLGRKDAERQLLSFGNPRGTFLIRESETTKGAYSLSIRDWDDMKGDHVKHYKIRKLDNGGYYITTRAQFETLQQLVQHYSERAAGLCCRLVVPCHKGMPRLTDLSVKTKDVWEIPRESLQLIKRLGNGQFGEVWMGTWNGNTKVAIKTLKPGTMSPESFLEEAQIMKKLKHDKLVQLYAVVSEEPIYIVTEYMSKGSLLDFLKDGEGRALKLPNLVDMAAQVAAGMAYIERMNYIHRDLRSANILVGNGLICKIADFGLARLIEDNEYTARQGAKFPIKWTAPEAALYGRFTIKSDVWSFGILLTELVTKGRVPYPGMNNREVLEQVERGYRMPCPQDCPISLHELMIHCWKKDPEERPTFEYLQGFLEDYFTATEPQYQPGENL

[5] = target: Proto-oncogene tyrosine-protein kinase Src (Homo sapiens) (UniProt P12931); assay: Inhibition of SRC kinase at 10 uM
Chain of Proto-oncogene tyrosine-protein kinase Src (Homo sapiens) (P12931 2-536 limits assumed): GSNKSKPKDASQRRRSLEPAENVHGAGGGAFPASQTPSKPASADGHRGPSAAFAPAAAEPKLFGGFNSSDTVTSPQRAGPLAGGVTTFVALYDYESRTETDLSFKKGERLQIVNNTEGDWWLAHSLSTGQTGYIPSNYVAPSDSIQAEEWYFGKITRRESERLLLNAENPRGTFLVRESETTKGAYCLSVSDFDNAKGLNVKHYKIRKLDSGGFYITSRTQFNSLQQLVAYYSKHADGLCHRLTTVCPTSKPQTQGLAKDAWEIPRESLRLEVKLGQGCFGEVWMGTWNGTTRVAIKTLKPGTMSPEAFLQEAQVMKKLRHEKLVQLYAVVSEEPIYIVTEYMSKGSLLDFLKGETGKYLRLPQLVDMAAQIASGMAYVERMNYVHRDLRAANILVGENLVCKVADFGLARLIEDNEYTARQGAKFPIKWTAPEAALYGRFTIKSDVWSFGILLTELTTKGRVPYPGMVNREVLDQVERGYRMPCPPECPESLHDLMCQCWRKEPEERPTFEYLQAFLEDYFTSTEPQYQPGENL

[6] = target: Mitogen-activated protein kinase 10 (Homo sapiens) (UniProt P53779); assay: Inhibition of JNK3
Chain of Mitogen-activated protein kinase 10 (Homo sapiens) (P53779 whole entry): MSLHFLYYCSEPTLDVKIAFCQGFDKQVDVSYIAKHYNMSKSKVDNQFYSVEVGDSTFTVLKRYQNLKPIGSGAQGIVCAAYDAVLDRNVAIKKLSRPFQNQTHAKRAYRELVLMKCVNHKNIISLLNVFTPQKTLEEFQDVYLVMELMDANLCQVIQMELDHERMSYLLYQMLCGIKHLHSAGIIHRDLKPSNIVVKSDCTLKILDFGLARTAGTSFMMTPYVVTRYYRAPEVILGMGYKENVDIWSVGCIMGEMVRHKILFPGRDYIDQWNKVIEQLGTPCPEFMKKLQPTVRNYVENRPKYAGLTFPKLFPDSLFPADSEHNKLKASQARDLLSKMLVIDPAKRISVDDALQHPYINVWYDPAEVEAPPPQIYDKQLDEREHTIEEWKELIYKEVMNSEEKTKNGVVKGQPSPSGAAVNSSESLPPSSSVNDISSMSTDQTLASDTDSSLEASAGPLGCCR

[7] = target: Tyrosine-protein kinase Lyn (Homo sapiens) (UniProt P07948); assay: Inhibition of LYN at 10 uM
Chain of Tyrosine-protein kinase Lyn (Homo sapiens) (P07948 2-512 limits assumed): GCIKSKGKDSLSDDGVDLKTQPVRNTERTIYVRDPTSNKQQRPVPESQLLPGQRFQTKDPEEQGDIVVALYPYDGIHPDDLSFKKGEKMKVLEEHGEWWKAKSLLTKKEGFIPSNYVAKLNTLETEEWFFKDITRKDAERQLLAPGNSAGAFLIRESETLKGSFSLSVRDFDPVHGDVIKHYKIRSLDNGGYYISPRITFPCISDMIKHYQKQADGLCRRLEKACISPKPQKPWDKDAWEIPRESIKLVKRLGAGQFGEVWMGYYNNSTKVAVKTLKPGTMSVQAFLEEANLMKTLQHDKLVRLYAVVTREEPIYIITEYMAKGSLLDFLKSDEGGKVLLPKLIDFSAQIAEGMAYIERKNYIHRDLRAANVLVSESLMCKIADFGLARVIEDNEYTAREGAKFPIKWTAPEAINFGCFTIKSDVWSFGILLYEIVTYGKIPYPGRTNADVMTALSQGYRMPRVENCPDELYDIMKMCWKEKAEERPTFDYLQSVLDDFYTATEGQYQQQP

[8] = target: RAF proto-oncogene serine/threonine-protein kinase (Homo sapiens, UniProt P04049); assay: Inhibition of c-RAF; outline: as §1
Chain of RAF proto-oncogene serine/threonine-protein kinase (P04049 whole entry): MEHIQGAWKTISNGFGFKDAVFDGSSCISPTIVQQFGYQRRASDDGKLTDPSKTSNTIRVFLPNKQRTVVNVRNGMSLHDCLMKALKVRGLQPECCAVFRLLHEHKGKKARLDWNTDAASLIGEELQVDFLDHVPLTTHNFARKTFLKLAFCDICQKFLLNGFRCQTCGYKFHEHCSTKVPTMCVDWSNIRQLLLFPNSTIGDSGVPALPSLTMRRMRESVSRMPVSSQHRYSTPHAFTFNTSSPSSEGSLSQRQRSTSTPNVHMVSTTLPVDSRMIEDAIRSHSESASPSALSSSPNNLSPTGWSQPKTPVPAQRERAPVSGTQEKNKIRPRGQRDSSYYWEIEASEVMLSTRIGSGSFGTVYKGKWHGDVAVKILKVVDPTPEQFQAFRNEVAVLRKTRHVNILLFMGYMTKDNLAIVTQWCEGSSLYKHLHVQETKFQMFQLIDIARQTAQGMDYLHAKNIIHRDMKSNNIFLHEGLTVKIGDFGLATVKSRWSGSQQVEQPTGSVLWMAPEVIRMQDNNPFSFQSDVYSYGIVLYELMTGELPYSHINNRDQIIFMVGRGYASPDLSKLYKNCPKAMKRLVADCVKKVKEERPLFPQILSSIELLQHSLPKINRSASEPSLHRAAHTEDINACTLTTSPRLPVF

[9] = target: Tyrosine-protein kinase Fyn (Mus musculus, UniProt P39688); assay: Inhibition of mouse FYN
Chain of Tyrosine-protein kinase Fyn (P39688 whole entry): as the sequence (P39688 whole entry) above

| Structure (SMILES) | Log IC50 [1] | further results |
| --- | --- | --- |
| CNC(=O)c1cncc(/C=C/c2c(Cl)cccc2Cl)c1 [GW445014X] | -6.6 |  |
| CNC(=O)c1cncc(/C=C/c2c(C)cc(O)cc2C)c1 | -6.6 |  |
| Cc1cc(-c2ccco2)cc(C)c1/C=C/c1cncc(-c2nn[nH]n2)c1 | -6.2 |  |
| Cc1cc(-c2ccccn2)cc(C)c1/C=C/c1cncc(-c2nn[nH]n2)c1 | -7 | Activity [2]: inactive; Activity [3]: Active; Activity [4]: Active; Activity [5]: Active; Activity [6]: inactive; Activity [7]: Active |
| Cc1cc(-c2ccsc2)cc(C)c1/C=C/c1cncc(-c2nn[nH]n2)c1 | -6 |  |
| Cc1cc(O)cc(C)c1/C=C/c1cncc(C(=O)OC(C)(C)C)c1 [GW439255X] | -5.4 |  |
| CNC(=O)Oc1cc(C)c(/C=C/c2cncc(C#N)c2)c(C)c1 | -7.4 |  |
| Cc1cc(-c2cccs2)cc(C)c1/C=C/c1cncc(-c2nn[nH]n2)c1 | -6.5 |  |
| CNC(=O)Oc1cc(C)c(/C=C/c2cncc(C(=O)OC)c2)c(C)c1 | -7.5 |  |
| Cc1cc(O)cc(C)c1/C=C/c1cncc(C(=O)O)c1 | -6.4 | IC50 [8]: 400 nM; Activity [2]: inactive; Activity [6]: inactive |
| CNC(=O)Oc1cc(C)c(/C=C/c2cncc(C(=O)N(C)C)c2)c(C)c1 | -5.1 |  |
| Cc1cccc(C)c1/C=C/c1cncc(-c2nn[nH]n2)c1 | -7.9 | Activity [2]: inactive; Activity [6]: inactive |
| CNC(=O)c1cncc(/C=C/c2c(C)cccc2C)c1 [GW445012X] | -6.6 |  |
| CNC(=O)c1cncc(/C=C/c2c(C)cccc2Cl)c1 | -7.1 |  |
| Cc1cc(O)cc(C)c1/C=C/c1cncc(C#N)c1 | -6.1 |  |
| CNC(=O)c1cncc(/C=C/c2ccccc2Cl)c1 [GW445017X] | -5.7 |  |
| Cc1cc(-c2cccnc2)cc(C)c1/C=C/c1cncc(-c2nn[nH]n2)c1 | -6.2 |  |
| CNC(=O)Oc1cc(C)c(/C=C/c2cncc(C(=O)OC(C)(C)C)c2)c(C)c1 | -7 |  |
| Cc1cc(O)cc(C)c1/C=C/c1cncc(C(N)=O)c1 [GW435821X] | -6.8 |  |
| CNC(=O)c1cncc(/C=C/c2ccccc2C)c1 [GW445015X] | -5.5 |  |
| CNC(=O)Oc1cc(C)c(/C=C/c2cncc(C(N)=O)c2)c(C)c1 | -8.1 | Activity [2]: inactive; Activity [6]: inactive |
| COC(=O)c1cncc(/C=C/c2c(C)cc(O)cc2C)c1 [GW406731X] | -6.2 |  |
| CCc1cccc(CC)c1/C=C/c1cncc(C(=O)NC)c1 [GW450241X] | -4.6 |  |
| Cc1cccc(C)c1/C=C/c1cncc(C#N)c1 | -6 |  |
| CNC(=O)Oc1cc(C)c(/C=C/c2cncc(C(=O)NC)c2)c(C)c1 [GW432441X] | -8 |  |
| Cc1cc(O)cc(C)c1/C=C/c1cncc(C(=O)N(C)C)c1 [GW427984X] | -5.1 |  |
| Cc1cc(O)cc(C)c1/C=C/c1cncc(-c2nn[nH]n2)c1 | -8.4 | IC50 [8]: 4 nM; Activity [2]: inactive; IC50 [9]: 40 nM; Activity [6]: inactive |
| CNC(=O)Oc1cc(C)c(/C=C/c2cncc(C(=O)O)c2)c(C)c1 | -8.2 | Activity [2]: inactive; Activity [6]: inactive |
